One data set concerns Human serum protein. Nature of the data set: Human serum protein binding. The format is in vitro ADME. The note with it: 22 h incubation with the serum, mean ± SD, triplicate.
In data set [1] the test system is B cells from healthy donors. In words: Toxicity toward B cells from healthy donors. The format is cell-based, human. The note with it: n=3.
Data set [2] relates to T cells from healthy donors. Nature of the data set: Toxicity toward T cells from healthy donors. The format is cell-based, human. The following applies: n=3.
The test system of data set [3] is primary CLL cells. In words: Induction of apoptosis / cell death in primary CLL cells. The format is cell-based, human.
The subject of data set [4] is primary CLL cells. In words: Mitochondrial outer membrane permeabilization. The format is cell-based, human. The following applies: read-out: IC50 for MOMP induction; 24 h, DiOC6(3) staining; mean ± SD in 15 CLL samples.
In the next data set the test system is FBS protein. In words: FBS protein binding. The format is in vitro ADME, bovine. The following applies: 22 h incubation with the serum; mean ± SD, triplicate.
In data set [5] the test system is primary CLL cells. Nature of the data set: Protein synthesis by [3H]leucine incorporation in primary CLL cells. The note with it: primary CLL samples, 4 h after exposure. The format is cell-based, human.
The subject of the next data set is Mcl-1. Nature of the data set: Immunoblot of Mcl-1 protein level in CLL cells. The format is cell-based, human. The note with it: 24 h.
The subject of a further data set is Bcl-2. Nature of the data set: Immunoblot of Bcl-2 protein level in CLL cells. The format is cell-based, human. The note with it: 24 h. In general terms: A western blot detects proteins with antibodies after separation by electrophoresis.
Another data set deals with Bcl-XL. In words: Immunoblot of Bcl-XL protein level in CLL cells. The format is cell-based, human. The method, boiled down: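 Primary CLL cells from patients (informed consent) exposed to test compound, then immunoblotted for Bcl-XL alongside Mcl-1, Bcl-2 and PARP. Cleaved PARP served as the apoptosis marker. Three CLL patient samples were run, and one representative blot is shown.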

The conditions of data set [6]: human serum and fetal bovine serum; cited from earlier work.
A short description of data set [7]: Human serum protein binding. The format is in vitro ADME. The following applies: human.
A short description of another data set: FBS protein binding. The note with it: bovine. The format is in vitro ADME, bovine.

Consider `CC(/C=C/C(C)=C/[C@@H]1Cc2nc(cs2)CC[C@@H](N)CC(=O)O[C@@H](C)C/C(C)=C/C=C\C(=O)O1)=C\CN(C)C` [Compound 3, des-methyl PatA], for which, in the data set on Human serum protein, the “Human serum protein binding (%) Fraction Bound” value is on record as 86.7 ± 4.7% and the “Human serum protein binding (%) Recovery” value turned out to be 54.0 ± 2.6%. The “toxicity to normal B cells compared with CLL cells / PatA” value in data set [1] was “significantly lower toxicity”. The “toxicity to normal T cells compared with CLL cells / PatA” value in data set [2] was “significantly lower toxicity”.
`CC(/C=C/C(C)=C/[C@@H]1Cc2nc(cs2)CCCCC(=O)O[C@@H](C)C/C(C)=C/C=C\C(=O)O1)=C\CN(C)C` [DMDA PatA (2), des-methyl, des-amino PatA]: the “times less potent than PatA” value with primary CLL cells [3] (CLL cells in media with 10% autologous patient plasma) is on record as “about 30 times”. In addition, the IC50 – broadly, the concentration that gives 50% inhibition – with primary CLL cells [3] (read-out: IC50 in one sample with 19% del11q, single CLL sample with 19% del11q) is 4.32 µM. In addition, the IC50 in the data set with primary CLL cells [4] worked out at 4920 ± 1400 nM. For the same compound, in the data set with Human serum protein, the “Human serum protein binding (%) Fraction Bound” value stood at 99.6 ± 0.1% and the “Human serum protein binding (%) Recovery” value is reported as 38.1 ± 7.5%. Also, in the data set with Human serum protein (listed as DMDAPatA), the “Human serum protein binding (%) Fraction Bound” value was determined as 99.7% and the “Human serum protein binding (%) Recovery” value came to 31.4%. Further, in the data set with FBS protein, the “FBS protein binding (%) Fraction Bound” value was 99.1 ± 0.1% and the “FBS protein binding (%) Recovery” value came to 78.3 ± 2.7%. Moreover, the “inhibition of protein synthesis ([3H]leucine incorporation)” value in the data set with primary CLL cells [5] is on record as “inhibited protein synthesis”. Moreover, the “effect on Mcl-1 protein level” value in the data set with Mcl-1 was “reduced levels”. Moreover, in the data set on Bcl-2, the “effect on Bcl-2 expression” value is recorded as “without affecting the expression”. Moreover, the “effect on Bcl-XL expression” value in the data set with Bcl-XL is reported as “without affecting the expression”. Besides, the “stability in human serum compared with fetal bovine serum” value in data set [6] is on record as “similar”.
For the compound `CC(/C=C/C(C)=C/[C@@H]1Cc2nc(cs2)[C@@H](C)C[C@@H](N)CC(=O)O[C@@H](C)C/C(C)=C/C=C\C(=O)O1)=C\CN(C)C` [PatA (1), Pateamine A, reference compound], the IC50 with primary CLL cells [3] (Homo sapiens, CLL cell, 24 h, read-out: IC50, μM 10% FBS) turned out to be 0.13 ± 0.08 µM; in the data set on primary CLL cells [3] (Homo sapiens, CLL cell, 24 h, read-out: IC50, μM 10% Plasma), 0.12 ± 0.09 µM. Further, the recovery at 22 h came to 80.4 ± 12.8% in data set [7] and 86.2% in the data set “FBS protein binding” (FBS protein binding (%) Recovery, 22 h incubation with the serum, mean ± SD, triplicate). The values for the unbound share (fraction unbound) at 22 h (in data set [7] (serum); in the data set “FBS protein binding” (serum)) were 0.026 and 0.013, respectively. The “FBS protein binding (%) Recovery” value in the data set on FBS protein was determined as 86.3 ± 4.3%.

Values taken from PMC8785363 (Leukemia, 2019).
